# Compound activity (PubChem BioAssay)
# M1 antag = M1 muscarinic receptor (rat) antagonism | P08482 | CHO-M1 cells, Fluo-4 calcium, ACh EC80 antagonist mode; stronger effect = lower value | B-score at 10 µM | 64,000 compounds, 3.4% hits;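 active = calcium fluorescence response, raw or row-and-column corrected B-score, differing from the plate sample mean either way at a set confidence level, mostly lower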
# Target sequence (P08482 whole entry, looked up): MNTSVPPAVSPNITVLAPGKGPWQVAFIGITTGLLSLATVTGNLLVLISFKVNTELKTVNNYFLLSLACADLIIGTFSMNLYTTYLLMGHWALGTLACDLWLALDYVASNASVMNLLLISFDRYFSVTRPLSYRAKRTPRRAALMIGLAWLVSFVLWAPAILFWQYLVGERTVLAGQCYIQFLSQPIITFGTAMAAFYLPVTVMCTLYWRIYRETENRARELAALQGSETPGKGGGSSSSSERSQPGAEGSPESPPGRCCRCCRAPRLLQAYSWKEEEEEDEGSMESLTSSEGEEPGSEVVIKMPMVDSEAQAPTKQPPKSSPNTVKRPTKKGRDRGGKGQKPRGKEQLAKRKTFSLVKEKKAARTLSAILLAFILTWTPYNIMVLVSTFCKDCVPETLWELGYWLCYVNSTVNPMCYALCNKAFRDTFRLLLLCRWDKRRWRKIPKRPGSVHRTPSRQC
# tolC growth inh = growth inhibitors of E. coli BW25113 tolC mutant | growth inhibition, % at 10 µM (by protocol) | 65,000 compounds, 2.2% hits | OD615 | AID 573;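 active = growth inhibition at or above a cutoff equal to the mean over every tested compound plus 3 SD, cut at about 60% in these data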;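 also: growth measured after 20 h incubation at 37 °C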
#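 test system = E. coli BW25113 ΔtolC::kan bacteria | medium = LB with kanamycin 50 µg/mL | signal = OD at 615 nm | schedule = 37 °C, 20 h exposure | evaluation = % inhibition of E. coli growth | compound dosing = one dose of 10 µM final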
# WNV protease inh = WNV NS2B-NS3 proteinase inhibition; P06935; WNV NS2B-NS3 protease, fluorogenic substrate Ex360/Em465; stronger effect = lower value; z-score (test concentration not listed); 65,000 compounds, 0.18% hits; AID 577; in the data active = z-score below about -3
# M1 agonist = agonists of M1 muscarinic receptor. AID 626. 64,000 compounds, 3% hits. CHO-M1 cells, Fluo-4 calcium fluorescence, agonist mode; stronger effect = higher value. B-score at 10 µM;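 active = fluorescence rise, raw or as B-score row- and column-corrected plate score, outside the 99.7% band of its plate's samples, either direction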
# AP ELISA ortho = orthogonal test for alternative complement pathway inhibitors | 62,000 compounds, 0.08% hits | AID 1235 | inhibition, % at 5 µM | Human serum alternative complement pathway, LPS-coated ELISA, C3 deposition; tested in compound mixtures;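 active = inhibition above 30% in each of the two pooled mixtures holding the compound, so the lower value exceeds 30%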;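 also: 0% = serum in Mg-EGTA without compound and 100% = EDTA serum blank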
#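 Assay system: human serum alternative complement pathway, C3 deposition on LPS-coated wells; Dosing: 5 µM per compound in ten-compound mixtures; Detection: Anti-C3 ELISA, OD 450 nm; Buffer or medium: Mg2+-EGTA GVB++ buffer containing human serum at 1:15 dilution; Timing: 1 h at 37 °C; Replication: two different pools per compound.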
# E coli WT exp = blocks growth of wild type E. coli BW25113. OD600 absorbance. growth inhibition, % at 100 µM. 98,000 compounds, 0.15% hits;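 active = growth inhibition above about 50% at one test dose, limit read from the data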;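 also: growth measured after 20 h incubation at 37 °C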
# M1 antag conf = M1 muscarinic receptor (rat) antagonism, confirmed; shares compounds with M1 antag; CHO-M1 cells, Fluo-4 calcium, ACh EC80 antagonism; stronger effect = lower value; calcium response (max-min fluorescence) at 10 µM; 1,700 compounds, 43% hits; AID 677;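 active = calcium response below the same-plate mean of wells given acetylcholine alone at its 80%-effect dose, minus 3 SD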;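 also: raw fluorescence intensity difference in arbitrary instrument units and not normalized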
# mGluR4 antag = acts on human mGluR4 in M1 antagonist selectivity test; 1,700 compounds, 0.9% hits; fluorescence response (max-min) at 10 µM; shares compounds with M1 antag; CHO-mGluR4 calcium flux, Fluo-4 fluorescence, glutamate EC80; stronger effect = lower value;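 active = fluorescence response below the plate's average for near-maximal glutamate wells, less 3 SD of those wells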;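 also: raw unnormalized fluorescence span taken in the window right after glutamate addition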
# * hit, by the source's call; . = not tested or not shown. Shown are actives, neighbours in structure and some others; about 5.2% of the full set was active somewhere.
SMILES,M1 antag,tolC growth inh,WNV protease inh,M1 agonist,AP ELISA ortho,E coli WT exp,M1 antag conf,mGluR4 antag
O=C(c1oc(=O)c2ccccc2c1-c1ccccc1)N1CCN(C2CCCCC2)CC1,-6.61*,29.6,0.82,1.08,13.7,9.0,349*,209
O=C(Nc1ccc2nc(-c3cccs3)c(-c3cccs3)nc2c1)N1CCOCC1,-11.8*,17.4,0.55,0.155,2.1,-7.0,138*,206
CCOC(=O)C1=C(C)OC(N)=C(C#N)C1c1cc2c(cc1Br)OCO2 (stereo not given),-1.9*,12.6,-0.2,-0.733,8.0,10.0,417*,208
CCn1c2ccccc2c2nnc(SCC(N)=O)nc21,.,.,.,.,.,4.0,.,.
CCOC(=O)c1cc2sccc2n1CC(=O)Nc1ccc2c(c1)OCCO2,-0.929*,6.7,-0.13,-1.01,13.8,-11.0,494,218
CC1CCCN(C(=O)CSc2cnc3ccccc3n2)C1 (stereo not given),.,.,.,.,.,2.0,.,.
COc1ccc(NC(=O)c2cnc3sccn3c2=O)cc1OC,-1.26,3.3,0.59,0.235,10.0,.,.,.
O=C(COC(=O)C12CC3CC(CC(O)(C3)C1)C2)NC(=O)NCc1ccco1,-17.1*,5.3,1.32,-0.35,-7.2,3.0,571*,172
COc1ccc(CNC(=O)CN(CC2CCCO2)C(=O)CNS(=O)(=O)c2ccccc2)cc1 (stereo not given),-2.44*,-3.0,0.53,-0.764,6.1,5.0,546,189
O=C(NCCN1CCCCCC1)C1CCC(CNS(=O)(=O)c2cccc3cccnc23)CC1 (stereo not given),-1.99*,9.2,1.54,-0.185,2.8,-2.0,521,244
C/C(=C\C(=O)Nc1nccs1)c1ccccc1,0.171,23.0,0.38,0.79,-2.5,12.0,.,.
COc1ccc(CNC(=O)NCc2ccc(OC)c(OC)c2)cc1OC,-2.36*,-2.7,0.83,-1.42,6.4,-2.0,524,206
O=C(Nc1ccc(-c2nc3c(ccc4ccccc43)o2)cc1)c1ccco1,.,.,.,.,.,-9.0,.,.
CC1(C)CC(=O)C(C=NCCN2CCN(C(=S)Nc3ccc(F)cc3)CC2)=C(O)C1,.,.,.,.,.,-4.0,.,.
Cc1ccc(NC(=O)NC2CCCCC2)cc1Cl,-1.15*,3.4,0.28,-0.672,3.5,0.0,524,202
CC(=O)Nc1ccccc1-c1nc2ccccc2nc1OCC(=O)c1ccc2ccccc2c1,.,.,.,.,.,-13.0,.,.
Cc1nc(N2CCN(Cc3ccc4c(c3)OCO4)CC2)nc2c1C(=O)CC(c1ccco1)C2 (stereo not given),1.18,50.8,-1.16,0.431,2.2,-12.0,.,.
O=C(CSc1nccn1-c1ccc(Cl)cc1)NCc1ccc2c(c1)OCO2,-0.162,24.4,0.74,-1.18,14.5,4.0,.,.
CCOC(=O)C1CCN(Cc2nc3ccc(Cl)cc3n2CCO)CC1,-0.93,-9.4,-0.73,0.0264,.,-2.0,.,.
Cc1cc2nc(C)n(CCCNC(=O)Nc3ccc(C#N)cc3)c2cc1C,-10.2*,31.6,0.00884,-0.786,14.4,9.0,135*,210
CCc1cccc(NC(=O)Cn2ncn3c(cc4ccccc43)c2=O)c1,0.00433,0.8,0.26,0.719,12.0,-21.0,.,.
COc1cc(S(=O)(=O)N2CCOCC2)ccc1NC(=O)c1cc2c(s1)CCC2,0.193,20.7,-0.47,0.0498,17.4,-10.0,.,.
CCCCCCc1cc2cc(C(N)=O)c(=N)oc2cc1O,.,.,.,.,.,17.0,.,.
CCOC(=O)N1CCN(C(=O)C2CCC(CNS(=O)(=O)c3ccc(Cl)cc3)CC2)CC1 (stereo not given),-2.9*,-4.6,-0.82,0.216,6.2,-5.0,543,274
N#Cc1nc(COc2ccc(Br)cc2)oc1N1CCN(Cc2ccccc2)CC1,-0.177,6.7,1.17,-0.582,.,-20.0,.,.
CC(C)CC(=O)N1CCN(S(C)(=O)=O)CC1,-3.62*,-12.2,-1.02,-0.117,5.9,-5.0,594,238
CCOC(=O)N1CCN(C(=O)C(C)(C)Oc2ccc(Cl)cc2)CC1,-2.61*,6.1,2,-0.247,10.6,8.0,525,213
